This note sets out measurements from ChEMBL document CHEMBL1932946, “Design, synthesis and anticonvulsant evaluation of novel N-(4-substituted phenyl)-2-[4-(substituted) benzylidene]-hydrazinecarbothio amides” (Eur J Med Chem, 2012).

For orientation: logP means the decadic logarithm of the partition coefficient of the neutral form, usually between octanol and water. Low values mean lower lipophilicity, high ones higher lipophilicity.

Data set [1] has as its system Rattus norvegicus. Description: Acute toxicity in albino Sprague-Dawley rat pilocarpine-induced status prevention model at 100 mg/kg, ip measured 2 hrs post pilocarpine challenge. The settings on record: in vivo. More on the design: dose 100 mg/kg, route intraperitoneal. The class given is organism-based. A digest of the protocol:
(§1)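 Acute motor-impairment screen in the PISP programme, using male Sprague Dawley rats. Compound was suspended in 0.5% methyl cellulose and given i.p. at 100, 300 or 600 mg/kg. Two rats were used per dose. Behaviour was closely observed and recorded over a 4 h period at 0.25, 0.5, 1.0, 2.0 and 4.0 h. The result is scored as number toxic over number tested.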

Data set [2] deals with Rattus norvegicus. Description: Acute toxicity in albino Sprague-Dawley rat pilocarpine-induced status prevention model at 600 mg/kg, ip measured 0.5 hrs post pilocarpine challenge. The class given is organism-based. More on the design: dose 600 mg/kg, route intraperitoneal. The settings on record: in vivo. The method in brief: as §1
The subject of data set [3] is Rattus norvegicus. Description: Acute toxicity in albino Sprague-Dawley rat pilocarpine-induced status prevention model at 600 mg/kg, ip measured 0.25 hrs post pilocarpine challenge. The class given is organism-based. Further details: dose 600 mg/kg, route intraperitoneal. The settings on record: in vivo. A digest of the protocol:
as §1

The subject of data set [4] is Mus musculus. As to the kind of experiment: Anticonvulsant activity in albino CF-1 mouse assessed as protection against 6 Hz psychomotor seizure at 100 mg/kg, ip after 4 hrs by minimal clonic seizure test. Further details: dose 100 mg/kg. The class given is functional, organism-based. A digest of the protocol: (§2)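 Male CF-1 albino mice (18–25 g) given compound i.p., suspended in 0.5% methyl cellulose, 100 mg/kg in screen. Four mice per time point challenged at 0.25, 0.5, 1.0, 2.0 and 4.0 h via corneal electrodes (32 mA, 3 s, 6 Hz). Protection = absence of psychomotor seizure (minimal clonic phase, automatistic behaviours). Scored as animals protected/tested.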

Data set [5] has as its system Rattus norvegicus. As to the kind of experiment: Acute toxicity in albino Sprague-Dawley rat pilocarpine-induced status prevention model at 300 mg/kg, ip measured 2 hrs post pilocarpine challenge. The class given is organism-based. Further details: dose 300 mg/kg, route intraperitoneal. The settings on record: in vivo. A digest of the protocol: as §1
The test system of data set [6] is Rattus norvegicus. Description: Acute toxicity in albino Sprague-Dawley rat pilocarpine-induced status prevention model at 600 mg/kg, ip measured 1 hr post pilocarpine challenge. The class given is organism-based. More on the design: dose 600 mg/kg, route intraperitoneal. The settings on record: in vivo. A digest of the protocol: as §1
The test system of data set [7] is Rattus norvegicus. As to the kind of experiment: Acute toxicity in albino Sprague-Dawley rat pilocarpine-induced status prevention model at 300 mg/kg, ip measured 1 hr post pilocarpine challenge. The class given is organism-based. More on the design: dose 300 mg/kg, route intraperitoneal. The settings on record: in vivo. A digest of the protocol: as §1
Data set [8] has as its system Rattus norvegicus. Description: Acute toxicity in albino Sprague-Dawley rat pilocarpine-induced status prevention model at 100 mg/kg, ip measured 0.25 hrs post pilocarpine challenge. Further details: dose 100 mg/kg, route intraperitoneal. The class given is organism-based. The settings on record: in vivo. The method in brief:
as §1

Data set [9] deals with Rattus norvegicus. As to the kind of experiment: Acute toxicity in albino Sprague-Dawley rat pilocarpine-induced status prevention model at 100 mg/kg, ip measured 1 hr post pilocarpine challenge. The class given is organism-based. More on the design: dose 100 mg/kg, route intraperitoneal. The settings on record: in vivo. A digest of the protocol:
as §1

The subject of data set [10] is Mus musculus. As to the kind of experiment: Anticonvulsant activity in albino CF-1 mouse assessed as protection against 6 Hz psychomotor seizure at 100 mg/kg, ip after 2 hrs by minimal clonic seizure test. The class given is functional. The settings on record: route intraperitoneal. A digest of the protocol: as §2
Data set [11] relates to Mus musculus. As to the kind of experiment: Neurotoxicity in albino CF-1 mouse assessed as minimum motor impairment at 300 mg/kg, ip after 4 hrs by rotarod test. The class given is toxicity, organism-based. Further details: dose 300 mg/kg, route intraperitoneal. The settings on record: in vivo. The method in brief:
(§3)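 Minimal motor impairment assessed in male CF-1 albino mice (18–25 g) at 0.5 and 4 h after i.p. doses of 30, 100 and 300 mg/kg, given in 0.5% methyl cellulose. Minimum dose toxic in half or more of mice recorded.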
Background: In the rotarod test animals must keep their balance on a rotating rod.

Data set [12] deals with Mus musculus. Description: Neurotoxicity in albino CF-1 mouse assessed as minimum motor impairment at 300 mg/kg, ip after 0.5 hrs by rotarod test. The class given is toxicity, organism-based. More on the design: dose 300 mg/kg, route intraperitoneal. The settings on record: in vivo. A digest of the protocol: as §3
Data set [13] concerns Mus musculus. Description: Anticonvulsant activity in albino CF-1 mouse assessed as protection against 6 Hz psychomotor seizure at 100 mg/kg, ip after 0.25 hrs by minimal clonic seizure test. The class given is functional. A digest of the protocol:
as §2

A short description of data set [14]: Octanol-phosphate buffer partition coefficient, log P of the compound at 5 mg after 24 hrs by UV spectroscopic analysis. The class given is physicochemical. The method in brief: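 5 mg compound added to 10 mL octanol plus 10 mL phosphate buffer in a stoppered tube. Mixture shaken mechanically 24 h at room temperature, then left 6 h in a separating funnel to equilibrate.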

The test system of data set [15] is Mus musculus. As to the kind of experiment: Anticonvulsant activity in albino CF-1 mouse assessed as protection against 6 Hz psychomotor seizure at 100 mg/kg, ip after 1 hr by minimal clonic seizure test. The class given is functional. The settings on record: route intraperitoneal. The method in brief: as §2
Data set [16] concerns Rattus norvegicus. As to the kind of experiment: Acute toxicity in albino Sprague-Dawley rat pilocarpine-induced status prevention model at 100 mg/kg, ip measured 0.5 hrs post pilocarpine challenge. The class given is organism-based. Further details: dose 100 mg/kg, route intraperitoneal. The settings on record: in vivo. The method in brief:
as §1

The test system of data set [17] is Rattus norvegicus. As to the kind of experiment: Acute toxicity in albino Sprague-Dawley rat pilocarpine-induced status prevention model at 300 mg/kg, ip measured 0.25 hrs post pilocarpine challenge. The class given is organism-based. Further details: dose 300 mg/kg, route intraperitoneal. The settings on record: in vivo. The method in brief: as §1
Data set [18] has as its system Rattus norvegicus. Description: Acute toxicity in albino Sprague-Dawley rat pilocarpine-induced status prevention model at 300 mg/kg, ip measured 4 hrs post pilocarpine challenge. The class given is organism-based. The settings on record: in vivo. More on the design: dose 300 mg/kg, route intraperitoneal. The method in brief: as §1
Data set [19] concerns Rattus norvegicus. As to the kind of experiment: Acute toxicity in albino Sprague-Dawley rat pilocarpine-induced status prevention model at 300 mg/kg, ip measured 0.5 hrs post pilocarpine challenge. The class given is organism-based. The settings on record: in vivo. More on the design: dose 300 mg/kg, route intraperitoneal. A digest of the protocol:
as §1

Data set [20] has as its system Rattus norvegicus. Description: Acute toxicity in albino Sprague-Dawley rat pilocarpine-induced status prevention model at 600 mg/kg, ip measured 2 hrs post pilocarpine challenge. The class given is organism-based. Further details: dose 600 mg/kg, route intraperitoneal. The settings on record: in vivo. The method in brief: as §1
The test system of data set [21] is Rattus norvegicus. Description: Acute toxicity in albino Sprague-Dawley rat pilocarpine-induced status prevention model at 600 mg/kg, ip measured 4 hrs post pilocarpine challenge. The class given is organism-based. Further details: dose 600 mg/kg, route intraperitoneal. The settings on record: in vivo. A digest of the protocol:
as §1

The test system of data set [22] is Mus musculus. Description: Anticonvulsant activity in albino CF-1 mouse assessed as protection against 6 Hz psychomotor seizure at 100 mg/kg, ip after 0.5 hrs by minimal clonic seizure test. The class given is functional. The settings on record: route intraperitoneal. A digest of the protocol: as §2
In data set [23] the test system is Rattus norvegicus. As to the kind of experiment: Acute toxicity in albino Sprague-Dawley rat pilocarpine-induced status prevention model at 100 mg/kg, ip measured 4 hrs post pilocarpine challenge. The class given is organism-based. Further details: dose 100 mg/kg, route intraperitoneal. The settings on record: in vivo. The method in brief: as §1

Calls of active or inactive are those of the source. No cut-off for these calls is given here.

Regarding `Cc1cc(Oc2ccc(/C=N/NC(=S)Nc3ccc(Br)cc3)cc2)ccc1Cl`, the Activity entry in data set [1], in [2], in data set [3], in data set [5], in [6] and in [7] was “Non-toxic” throughout. Besides, the Activity entry is “Non-toxic” in data set [8]; “Non-toxic” in [9]; 50% in [10]; “Non-toxic” in data set [11]; “Non-toxic” in data set [12]; 50% in [15]. For the same molecule, the Activity entry in data set [16], in data set [17], in [18], in data set [19], in data set [20] and in data set [21] was “Non-toxic” in each case. For the same molecule, the Activity was 75% in [22] and “Non-toxic” in data set [23]. In addition, the result in [4] was inactive. Moreover, in [13], the result was Active. In data set [14], this molecule had a logP at 24 h of 7.89.
